# In PubChem BioAssay AID1235 (PCMD, 2008):
# The campaign covered roughly 62,000 compounds. About 50 (0.08%) were called active.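 The calls were made as follows: active = inhibition above 30% in each of the two pooled mixtures holding the compound, so the lower value exceeds 30%; inactive = the rest.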 Many of the other results were omitted from the sample, so actives are more common in it than they were.
# Assay: alternative complement pathway inhibitors, primary screen, biochemical, ELISA, human serum, orthogonally pooled compounds (AID 1235);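 also: 0% = serum in Mg-EGTA without compound and 100% = EDTA serum blank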
# Conditions: LPS-coated ELISA, C3 deposition, tested in compound mixtures, at 5 µM, active compounds read high
# Procedure, shortened: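 Assay system: human serum alternative complement pathway, C3 deposition on LPS-coated wells; Dosing: 5 µM per compound in ten-compound mixtures; Detection: Anti-C3 ELISA, OD 450 nm; Buffer or medium: Mg2+-EGTA GVB++ buffer containing human serum at 1:15 dilution; Timing: 1 h at 37 °C; Replication: two different pools per compound.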
row,Structure (SMILES),inhibition
1,CCCCCN(C(=O)NC(=O)Nc1ccccc1C)S(C)(=O)=O,18.8% (inactive)
2,Cc1cc(C)nc(NC(=O)C(C)N2C(=O)c3ccccc3C2=O)n1 (centres undefined),4.23% (inactive)
3,CC1CCc2c(sc(NC(=O)c3ccc(Cn4cc(Br)cn4)o3)c2C(N)=O)C1 (centres undefined),8.16% (inactive)
4,O=C(Nc1ccc2c(c1)OCCO2)C1CCCN(c2ncccn2)C1 (centres undefined),4.42% (inactive)
5,O=c1c2ccccc2nc(CSc2nnnn2-c2ccccc2)n1-c1ccccc1,16.5% (inactive)
6,COc1ccccc1CNC(=O)C1CCCN(S(=O)(=O)c2cccc3cccnc23)C1 (centres undefined),5.61% (inactive)
7,CC(C)CCNC(=O)CN(C(=O)Cn1nnc(-c2ccc(F)cc2)n1)C1CCCC1,0.465% (inactive)
8,O=P(O)(CN1CCCCC1)CN1CCCCC1,8.65% (inactive)
9,COc1ccc(C2SCCN2S(=O)(=O)c2ccccc2)cc1OC (centres undefined),21.6% (inactive)
10,CCOc1ccccc1NC(=O)CCc1ccc(C)o1,9.69% (inactive)
11,O=C(CSc1n[nH]c(-c2cccnc2)n1)Nc1ccnc2ccccc12,-1.01% (inactive)
12,Cc1cc(N(C)C)cc(C)[n+]1[O-],13.5% (inactive)
13,CC1(C)C(=O)C2(CCCCC2)C(=O)OC1c1cccs1 (centres undefined),15.8% (inactive)
14,CC(C)OCCCNC(=O)C1CC(=O)N(C2CCCCCCC2)C1 (centres undefined),16.3% (inactive)
15,COc1ccc2c(Cl)c(-c3nnco3)sc2c1,9.28% (inactive)
16,CCNS(=O)(=O)c1ccc(NC(=O)Nc2cccc(OC)c2)cc1,27.3% (inactive)
17,CCC1C(C#N)=C(SC)NC2=C1C(=O)CC(C)(C)C2 (centres undefined),29.5% (inactive)
18,COC(=O)C(C)n1cnc2c(nnn2-c2cccc(Cl)c2)c1=O (centres undefined),7.95% (inactive)
19,CCn1c(SCC(=O)Nc2nc3ccc(OC)cc3s2)nnc1-c1ccoc1C,4.77% (inactive)
20,Fc1ccccc1OCCSc1nc2ccccc2o1,-8.88% (inactive)
21,Cc1onc(-c2ccccc2Cl)c1C(=O)NCCn1ccc2ccccc21,7.02% (inactive)
22,CN(C(=O)COc1nnc(-c2cccs2)c(-c2cccs2)n1)c1ccccc1,7.72% (inactive)

row,Structure (SMILES),inhibition
1,Cc1cc(C(=O)O)c(S(C)(=O)=O)s1,21.7% (inactive)
2,CCn1ncc(C2=NOC(C(=O)Nc3ccccc3C(=O)OC)C2)c1C (centres undefined),12.4% (inactive)
3,O=C(CSc1nc2cc3c(cc2c(=O)n1CCC1=CCCCC1)OCO3)NCc1ccco1,15.2% (inactive)
4,O=C(NCc1ccc2c(c1)OCO2)C1CCCN(S(=O)(=O)c2cccs2)C1 (centres undefined),7.05% (inactive)
5,CCCN1C2=C(C(=O)CCC2)C(c2ccc(O)c(Br)c2)C2=C1CCCC2=O,3.41% (inactive)
6,CC1CCCN(C(=O)Cn2c(=O)oc3ccccc32)C1 (centres undefined),-0.77% (inactive)
7,FC(F)(F)c1cccc(Nc2ncnc3ccccc23)c1,13.9% (inactive)
8,O=C(O)c1cccc2c1C(=O)N(C1CCCCC1)C2,16.2% (inactive)
9,COc1ccc(OC)c(Nc2nc(-c3ccc(O)c(O)c3)cs2)c1,15.1% (inactive)
10,COc1ccccc1N1CCN(CCCCOc2ccc(F)cc2)CC1,0.215% (inactive)
11,CCNS(=O)(=O)c1ccc(NC(=O)Nc2cccc(C(F)(F)F)c2)cc1,12.9% (inactive)
12,O=C1OC(NC(=O)c2ccccc2)C(N2CCOCC2)=C1Cl (centres undefined),18.5% (inactive)
13,CC(C)(C)c1cc(CN2CCN(CCC#N)CC2)cc(C(C)(C)C)c1O,-7.06% (inactive)
14,CC(=O)O[C@]1(C(C)=O)CC[C@H]2[C@@H]3C=C(C)C4=CC(=O)CC[C@]4(C)[C@H]3CC[C@@]21C,9.71% (inactive)
15,Cc1ccccc1CSc1nnc(-c2ccccn2)n1N,12.7% (inactive)
16,Cc1ccc(N2C(=O)CC(NCc3ccc4c(c3)OCO4)C2=O)cc1Cl (centres undefined),24.4% (inactive)
17,COc1ccccc1CNCc1cccs1,-3.09% (inactive)
18,CC(C)(O)C#Cc1ccc(C(=O)N2CCC(C(N)=O)(N3CCCCC3)CC2)cc1,0.925% (inactive)
19,CC1C=CCC2C(=O)N(c3cccc(C(=O)N4CCCCCC4)c3)C(=O)C12 (centres undefined),19% (inactive)
20,O=C(OCc1cc2ccccc2[nH]c1=O)c1cccnc1,1.83% (inactive)
21,C[N+](C)(C)CCNC(=O)c1c(O)c2c([nH]c1=O)CCCC2,4.27% (inactive)
22,Cc1nn(C(=O)c2ccoc2C)c(N)c1-c1ccccc1,10.4% (inactive)

row,Structure (SMILES),inhibition
1,COc1ccc(CCNC(=O)CCn2c(=O)oc3ccccc32)cc1OC,6.83% (inactive)
2,CCOC(=O)c1[nH]c2ccc(C)cc2c1N=C(C)N(C)C,10.8% (inactive)
3,CC(=O)C1C(c2cccc(Oc3ccccc3)c2)NC(=O)NC1(O)C(F)(F)F (centres undefined),6.73% (inactive)
4,COC(=O)Nc1ccc(S(=O)(=O)N(C)CC(F)(F)C(F)F)cc1,13.5% (inactive)
5,c1ccc(-c2cc(-c3nnc4sc(-c5ccccn5)nn34)[nH]n2)cc1,8.74% (inactive)
6,CCN(c1ccc2c(c1)OCO2)S(=O)(=O)c1cc(Br)cc2c1N(C(=O)C1CC1)CC2,-0.915% (inactive)
7,COc1ccccc1N1CCN(c2nc3ccccc3n3nnnc23)CC1,-4.06% (inactive)
8,CCc1nnc(NC(=O)CSc2nnc(-c3ccncc3)n2Cc2ccccc2)s1,6.79% (inactive)
9,Cc1occc1C(=O)Nc1nnc(C2CCCCC2)s1,9.21% (inactive)
10,O=C(Cn1cnc2c(nnn2-c2ccccc2)c1=O)N1CCC(Cc2ccccc2)CC1,12.9% (inactive)
11,Cc1noc(C)c1CSc1nnc2ccc3ccccc3n12,9.95% (inactive)
12,Cc1ccc(-c2nc(CS(=O)CC(=O)N3CCN(c4ncccn4)CC3)c(C)o2)cc1 (centres undefined),22.7% (inactive)
13,COc1ccc(-c2nc(CS(=O)CC(=O)NCc3cccnc3)c(C)o2)cc1OC (centres undefined),10.4% (inactive)
14,CCS(=O)(=O)N1CCCC(C(=O)NCc2ccc(C)cc2)C1 (centres undefined),13.3% (inactive)
15,OC(COc1ccccc1)Cn1cc(Br)cn1 (centres undefined),3.79% (inactive)
16,O=C(CC1NCCNC1=O)Nc1ccc(Oc2ccccc2)cc1 (centres undefined),32.3% (active)
17,COCCN(CC(=O)Nc1ccccc1C)S(=O)(=O)c1ccc(S(=O)(=O)N2CCCC2)cc1,10.3% (inactive)
18,O=C(CSc1nnc(-c2cccs2)n1-c1ccccc1)N1CCN(C(=O)c2ccco2)CC1,13.8% (inactive)
19,Cc1nn(-c2ccccc2)c2c1C(=O)NC(=O)C(C)(C)C2,5.83% (inactive)
20,COc1ccc(-n2nnc3c(=O)n(CC(=O)N4CCC(Cc5ccccc5)CC4)cnc32)cc1,21.3% (inactive)
